In article PMC8251575 (Diabetes, Obesity & Metabolism, 2021):

Tests used:
[1] = Oral semaglutide pharmacokinetics in plasma; format: in vivo, human; conditions: median (min, max)
Summary of the method: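 Adults with type 2 diabetes on diet/exercise and/or metformin took once-daily oral tablets in a crossover trial: 3 mg weeks 0–4, 7 mg weeks 4–8, 14 mg weeks 8–12. Plasma was sampled at weeks 4, 8 and 12 after the last dose of each strength.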

[2] = system: subjects with type 2 diabetes; test: Safety: treatment-emergent adverse events and hypoglycaemic episodes; format: in vivo, human; conditions: during oral semaglutide treatment
Summary of the method: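 This was a 12-week crossover versus placebo in adults aged 18–75 with type 2 diabetes (HbA1c 6.0%–9.0%, BMI 20–38 kg/m²), with a 5–9-week wash-out between periods. Treatment-emergent AEs and hypoglycaemic episodes were counted from first dose to end of follow-up. Hypoglycaemia was defined as plasma glucose ≤3.9 mmol/L, or >3.9 mmol/L with symptoms. The population was the safety analysis set: all subjects given at least one dose.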

**Q.** What does the source list for `CC[C@H](C)[C@H](NC(=O)[C@H](Cc1ccccc1)NC(=O)[C@H](CCC(=O)O)NC(=O)[C@H](CCCCNC(=O)COCCOCCNC(=O)COCCOCCNC(=O)CC[C@H](NC(=O)CCCCCCCCCCCCCCCCC(=O)O)C(=O)O)NC(=O)[C@H](C)NC(=O)[C@H](C)NC(=O)[C@H](CCC(N)=O)NC(=O)CNC(=O)[C@H](CCC(=O)O)NC(=O)[C@H](CC(C)C)NC(=O)[C@H](Cc1ccc(O)cc1)NC(=O)[C@H](CO)NC(=O)[C@H](CO)NC(=O)[C@@H](NC(=O)[C@H](CC(=O)O)NC(=O)[C@H](CO)NC(=O)[C@@H](NC(=O)[C@H](Cc1ccccc1)NC(=O)[C@@H](NC(=O)CNC(=O)[C@H](CCC(=O)O)NC(=O)C(C)(C)NC(=O)[C@@H](N)Cc1cnc[nH]1)[C@@H](C)O)[C@@H](C)O)C(C)C)C(=O)N[C@@H](C)C(=O)N[C@@H](Cc1c[nH]c2ccccc12)C(=O)N[C@@H](CC(C)C)C(=O)N[C@H](C(=O)N[C@@H](CCCNC(=N)N)C(=O)NCC(=O)N[C@@H](CCCNC(=N)N)C(=O)NCC(=O)O)C(C)C` [Oral semaglutide]?
**A.** Semaglutide tmax ([1]; 3 mg once daily, week 4, n = 15): 1 h; Semaglutide tmax ([1]; 7 mg once daily, week 8, n = 13): 1 h; Semaglutide tmax ([1]; 14 mg once daily, week 12, n = 13): 1 h; Deaths, n (subjects) ([2]; N = 15): no deaths; Any AE, % of subjects ([2]; safety analysis set N = 15): 93.3%
